ChEMBL document CHEMBL1914423, “New imidazo[2,1-b]thiazole derivatives: synthesis, in vitro anticancer evaluation, and in silico studies” (Eur J Med Chem, 2011)
pIC50: −log10 of the molar value.

Legend:
NCI-H322M = assay: Anticancer activity against human NCI-H322M cells assessed as cell growth at 10^-5 M after 48 hrs by SRB assay; format: functional; conditions: read-out: Activity
PC-3 = assay: Anticancer activity against human PC3 cells assessed as cell growth at 10^-5 M after 48 hrs by SRB assay; format: functional; conditions: PC-3, 48 h, read-out: Activity
NCI/ADR-RES = assay: Anticancer activity against human NCI/ADR-RES cells assessed as cell growth at 10^-5 M after 48 hrs by SRB assay; format: functional; conditions: read-out: Activity
SK-OV-3 = assay: Anticancer activity against human SKOV3 cells assessed as cell growth at 10^-5 M after 48 hrs by SRB assay; format: functional; conditions: SK-OV-3, 48 h, read-out: Activity
OVCAR-5 = assay: Anticancer activity against human OVCAR5 cells assessed as cell growth at 10^-5 M after 48 hrs by SRB assay; format: functional; conditions: OVCAR-5, 48 h, read-out: Activity
K562 = assay: Anticancer activity against human K562 cells assessed as cell growth at 10^-5 M after 48 hrs by SRB assay; format: functional; conditions: K562, 48 h, read-out: Activity
Method in brief: (§1)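 NCI-60 single-dose screen at one concentration. Cells grown in RPMI 1640 with 5% FBS and 2 mM L-glutamine, plated at 5000–40,000 cells/well, and pre-incubated 24 h at 37 °C in 5% CO2 before DMSO-dissolved drug was added. Cells fixed with TCA, SRB-stained, absorbance read at 515 nm. Percent growth calculated against time-zero and untreated control plates.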

MDA-MB-435 = assay: Anticancer activity against human MDA-MB-435 cells assessed as cell growth at 10^-5 M after 48 hrs by SRB assay; format: functional; conditions: MDA-MB-435, 48 h, read-out: Activity
SW-620 = assay: Anticancer activity against human SW620 cells assessed as cell growth at 10^-5 M after 48 hrs by SRB assay; format: functional; conditions: SW-620, 48 h, read-out: Activity
Method in brief: (§2)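 NCI-60 single-dose screen: cells in RPMI 1640 with 5% FBS and 2 mM L-glutamine, plated at 5000–40,000 cells/well by doubling time, and preincubated 24 h at 37 °C. Compound given at one concentration from DMSO stock. Cells TCA-fixed and SRB-stained, absorbance at 515 nm. Percent growth relative to time-zero and untreated controls; inhibition % = 100 − growth %.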

UACC-257 = assay: Anticancer activity against human UACC257 cells assessed as cell growth at 10^-5 M after 48 hrs by SRB assay; format: functional; conditions: UACC-257, 48 h, read-out: Activity; method in brief: as §2
786-0 = assay: Anticancer activity against human 786-0 cells assessed as cell growth at 10^-5 M after 48 hrs by SRB assay; format: functional; conditions: 786-0, 48 h, read-out: Activity; method in brief: as §1
IGROV-1 = assay: Anticancer activity against human IGROV1 cells assessed as cell growth at 10^-5 M after 48 hrs by SRB assay; format: functional; conditions: IGROV-1, 48 h, read-out: Activity; method in brief: as §1
CCRF-CEM = assay: Anticancer activity against human CCRF-CEM cells assessed as cell growth at 10^-5 M after 48 hrs by SRB assay; format: functional; conditions: read-out: Activity; method in brief: as §1
CAKI-1 = assay: Anticancer activity against human Caki1 cells assessed as cell growth at 10^-5 M after 48 hrs by SRB assay; format: functional; conditions: CAKI-1, 48 h, read-out: Activity; method in brief: as §1
SF-295 = assay: Anticancer activity against human SF295 cells assessed as cell growth at 10^-5 M after 48 hrs by SRB assay; format: functional; conditions: SF-295, 48 h, read-out: Activity
HT-29 = assay: Anticancer activity against human HT-29 cells assessed as cell growth at 10^-5 M after 48 hrs by SRB assay; format: functional; conditions: HT-29, 48 h, read-out: Activity; method in brief: as §1
RPMI-8226 = assay: Anticancer activity against human RPMI8226 cells assessed as cell growth at 10^-5 M after 48 hrs by SRB assay; format: functional; conditions: RPMI-8226, 48 h, read-out: Activity
SK-MEL-2 = assay: Anticancer activity against human SK-MEL-2 cells assessed as cell growth at 10^-5 M after 48 hrs by SRB assay; format: functional; conditions: SK-MEL-2, 48 h, read-out: Activity
UO-31 = assay: Anticancer activity against human UO31 cells assessed as cell growth at 10^-5 M after 48 hrs by SRB assay; format: functional; conditions: UO-31, 48 h, read-out: Activity; method in brief: as §2
SNB-19 = assay: Anticancer activity against human SNB19 cells assessed as cell growth at 10^-5 M after 48 hrs by SRB assay; format: functional; conditions: SNB-19, 48 h, read-out: Activity
OVCAR-8 = assay: Anticancer activity against human OVCAR8 cells assessed as cell growth at 10^-5 M after 48 hrs by SRB assay; format: functional; conditions: OVCAR-8, 48 h, read-out: Activity
SR = assay: Anticancer activity against human SR cells assessed as cell growth at 10^-5 M after 48 hrs by SRB assay; format: functional; conditions: read-out: Activity; method in brief: as §2
MCF7 = assay: Anticancer activity against human MCF7 cells assessed as cell growth at 10^-5 M after 48 hrs by SRB assay; format: functional; conditions: MCF7, 48 h, read-out: Activity; method in brief: as §1
HOP-92 = assay: Anticancer activity against human HOP92 cells assessed as cell growth at 10^-5 M after 48 hrs by SRB assay; format: functional; conditions: HOP-92, 48 h, read-out: Activity; method in brief: as §1
SF-268 = assay: Anticancer activity against human SF268 cells assessed as cell growth at 10^-5 M after 48 hrs by SRB assay; format: functional; conditions: SF-268, 48 h, read-out: Activity
Malme-3M = assay: Anticancer activity against human MALME-3M cells assessed as cell growth at 10^-5 M after 48 hrs by SRB assay; format: functional; conditions: read-out: Activity; method in brief: as §1
NCI-H226 = assay: Anticancer activity against human NCI-H226 cells assessed as cell growth at 10^-5 M after 48 hrs by SRB assay; format: functional; conditions: NCI-H226, 48 h, read-out: Activity
[1] = Antiproliferative activity against human A375P cells after 48 hrs by MTT assay; format: functional, cell-based
Method in brief: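 A375P cells in DMEM with 10% FBS at 37 °C, 5% CO2. Seeded at 5×10³ cells/well, held 24 h, then treated with 12-point 3-fold serial dilutions for 48 h. Viability by MTT reduction. IC50 values are means of triplicate experiments.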

T47D = assay: Anticancer activity against human T47D cells assessed as cell growth at 10^-5 M after 48 hrs by SRB assay; format: functional; conditions: read-out: Activity; method in brief: as §2
KM12 = assay: Anticancer activity against human KM12 cells assessed as cell growth at 10^-5 M after 48 hrs by SRB assay; format: functional; conditions: KM12, 48 h, read-out: Activity; method in brief: as §1
HCT-15 = assay: Anticancer activity against human HCT15 cells assessed as cell growth at 10^-5 M after 48 hrs by SRB assay; format: functional; conditions: HCT-15, 48 h, read-out: Activity; method in brief: as §1
SK-MEL-5 = assay: Anticancer activity against human SK-MEL-5 cells assessed as cell growth at 10^-5 M after 48 hrs by SRB assay; format: functional; conditions: SK-MEL-5, 48 h, read-out: Activity
A498 = assay: Anticancer activity against human A498 cells assessed as cell growth at 10^-5 M after 48 hrs by SRB assay; format: functional; conditions: A498, 48 h, read-out: Activity; method in brief: as §1

| Structure (SMILES) | growth at 10 µM (NCI-H322M) [%] | growth at 10 µM (PC-3) [%] | growth at 10 µM (NCI/ADR-RES) [%] | growth at 10 µM (SK-OV-3) [%] | growth at 10 µM (OVCAR-5) [%] | growth at 10 µM (K562) [%] | growth at 10 µM (MDA-MB-435) [%] | growth at 10 µM (SW-620) [%] | growth at 10 µM (UACC-257) [%] | growth at 10 µM (786-0) [%] | growth at 10 µM (IGROV-1) [%] | growth at 10 µM (CCRF-CEM) [%] | growth at 10 µM (CAKI-1) [%] | growth at 10 µM (SF-295) [%] | growth at 10 µM (HT-29) [%] | growth at 10 µM (RPMI-8226) [%] | growth at 10 µM (SK-MEL-2) [%] | growth at 10 µM (UO-31) [%] | growth at 10 µM (SNB-19) [%] | growth at 10 µM (OVCAR-8) [%] | also measured |
| --- | --- | --- | --- | --- | --- | --- | --- | --- | --- | --- | --- | --- | --- | --- | --- | --- | --- | --- | --- | --- | --- |
| COc1cccc(-c2nc3sccn3c2-c2ccnc(NCCNC(=O)c3cccc(C(F)(F)F)c3)n2)c1 | 102 | 55 | 38.4 | 81.1 | 97.8 | 48.1 | 38.8 | 103 | 78.4 | 76 | 53.4 | 39.3 | 50.6 | 54.2 | 49.8 | 25.8 | 77 | 39.5 | 102 | 40.5 | growth at 10 µM (SR): 63.2%; growth at 10 µM (MCF7): 78.8%; growth at 10 µM (HOP-92): 106%; growth at 10 µM (SF-268): 71%; growth at 10 µM (Malme-3M): 50.8%; growth at 10 µM (NCI-H226): 87.5%; pIC50 [1]: 5.32; growth at 10 µM (T47D): 46.7%; growth at 10 µM (KM12): 58.6%; growth at 10 µM (HCT-15): 55.8%; growth at 10 µM (SK-MEL-5): 48.4%; growth at 10 µM (A498): 63.5% |
| COc1cccc(-c2nc3sccn3c2-c2ccnc(NCCNC(=O)c3cc(C(F)(F)F)cc(C(F)(F)F)c3)n2)c1 | 95.5 | 49.5 | 72.7 | 97 | 101 | 83.5 | 83.9 | 119 | 99.6 | 75.9 | 81.5 | 69.9 | 85.9 | 94.5 | 69.8 | 50 | 81.8 | 61.2 | 99.2 | 82.4 | growth at 10 µM (SR): 78.1%; growth at 10 µM (MCF7): 72.5%; growth at 10 µM (HOP-92): 38.5%; growth at 10 µM (SF-268): 82.5%; growth at 10 µM (Malme-3M): 94.1%; growth at 10 µM (NCI-H226): 102%; pIC50 [1]: < 5.00; growth at 10 µM (T47D): 77%; growth at 10 µM (KM12): 79.4%; growth at 10 µM (HCT-15): 83.8%; growth at 10 µM (SK-MEL-5): 75%; growth at 10 µM (A498): 95.6% |
| COc1cccc(-c2nc3sccn3c2-c2ccnc(NCCNC(=O)c3ccc(N4CCOCC4)c(C(F)(F)F)c3)n2)c1 | 101 | 60.8 | 69.6 | 82.8 | 96.9 | 32.6 | 60.8 | 108 | 87.7 | 71.5 | 68.6 | 54.6 | 68.8 | 69.2 | 50 | 39 | 86.5 | 58.2 | 105 | 62.4 | growth at 10 µM (SR): 76.7%; growth at 10 µM (MCF7): 90.9%; growth at 10 µM (HOP-92): 85.1%; growth at 10 µM (SF-268): 89.7%; growth at 10 µM (Malme-3M): 78.4%; growth at 10 µM (NCI-H226): 85.4%; pIC50 [1]: < 5.00; growth at 10 µM (T47D): 67%; growth at 10 µM (KM12): 76.2%; growth at 10 µM (HCT-15): 66.6%; growth at 10 µM (SK-MEL-5): 57.2%; growth at 10 µM (A498): 64.6% |
